# Fewer inactive variants are shown than the library holds.
# B1: tRNA (parent)
# chain: GUUCCGUUGGCGUAAUGGUAACGCGUCUCCCUCCUAAGGAGAAGACUGCGGGUUCGAGUCCCGUACGGAACG
# Variants of: B1
# Assay: yeast fitness relative to wild type (ratio to wild type); higher = fitter; tRNA-Arg(CCU), competitive growth, 37 C, YPD
# In short: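 A pool of Saccharomyces cerevisiae strains, each with a tRNA-Arg(CCU) gene variant at the native genomic locus, was competed in YPD at 37°C for 24 hours across six parallel replicates. The variants had been chemically synthesised at a 3% per-site mutation rate over 69 sites, and gene amplicons before and after competition were read by 100-nucleotide paired-end sequencing. Darwinian fitness relative to wild type rested on changes in genotype frequencies. Genotypes required ≥ 100 starting reads, and estimates < 0.5 were set to 0.5.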
row,Variant,yeast fitness
1,GUUCCGUUGGCGUAAAGGUAAUGCGUCUCCCUCCUAAGGAGAAGACUACGGGUUCGAGUCCCGUACGGAACG [U16A C22U G48A],0.631
2,GUUCCGUUGGCGUAAAGGUACCGCGUCUCCCUCCUAAGGAGAAGUCUGCGGGUUCGAGUUCCGUACCGAACG [U16A A21C A45U C60U G67C],≤ 0.5
3,GUUCCGUUGGCGUAUUGGUAACGCGUCUCCCUCCUAAGGAGAAGACAGCGGGUUCGUGUCCCGUACGGAACG [A15U U47A A57U],0.719
4,GUUCCGUUGGCGUAUUGGUAACGCGUCUCCCUCCUAAGGAGAAGACUGCGGGUUCGAGUCCCGAACGGAACG [A15U U64A],0.709
5,GUUCCGUUGGCGUAAAGGUAACGCGUCUCCCUCCUAAGGAGAAGACUGCGGGUUCGAGUCCCGUGCGGAACG [U16A A65G],0.933
6,GUUCCGUUGGCGUAAAGGUAUCCCGUCUCCCUCCUAAGGAGAAGACCGCGGGUUCGAGUCCCGUACGGAACG [U16A A21U G23C U47C],≤ 0.5
7,GUUCCGUUGGCGUAUUGGUAACGCGUCCCCCUCCUAAGGAGAAGACUGCGGGUUCGAGUCCCGUACGGAACG [A15U U28C],0.772
8,GUUCCGUUGGCGUAUUGGUAACGCGUCUCCCACCUAAGGAGAAGACUGCAAGUUCCAGUCGUGUACGGAACG [A15U U32A G50A G51A G56C C61G C62U],≤ 0.5
9,GUUCCGUUGGCGUAAAGGUAACGCGUCUCCCUCCUAAGGAGAAGACUGCGGGUUCGAGUCCCGUACGGCACG [U16A A69C],0.969
10,GUUCCGUUGGCGUAAAGGUAACGCGUCUCCCUCCUAAGGAGAAGACUGCGGGUUCGAGUCCCGUACGGGACG [U16A A69G],0.853
11,GUUCCGUUGGCGUAAAGGUAGCGCGUGUCCCUCCUAAGGAGAAGACUGCGGGUUCGAGUCCCGUACGCAACG [U16A A21G C27G G68C],≤ 0.5
12,GUUCCGUUGGCGUAAAGGUAACGCGUCUCCCUCCUAAGGAGACGACUGCGGGUUCGAGUCCCGUACGGAACG [U16A A43C],0.906
13,GUUCCGUUGGCGUAUCGGUAACGCGUCUCCCUCCUAAGGAGAAGACUGCGGGUUCGAGUCCCGUACGGAACG [A15U U16C],0.893
14,GUUCCGUUGGCGUAAAGGUAACGCGUCUCCCUCCUUAGGAGAAGAAUGCGGGUUCGAGUCCCGUACGGAACG [U16A A36U C46A],≤ 0.5
15,GUUCCGUUGGCGUAAAGGUAACGCGUCUCCCUCCUAGGGAGAAGACUGCGGGUUCGAGUCCUGUACGGAACG [U16A A37G C62U],0.543
16,GUUCCGUUGGCGUAAAGGUAACGCGUCUCCCUCCUAAGGAGAAGACUGCGGGUUCGUGUCCCGUAUGGAACG [U16A A57U C66U],0.528
17,GUUCCGUUGGCGUAAAGGUGACGCGUCUCCCUCUUAAGGAGAAGACUGCGGGUUCCAGUCCCGUACGGAACG [U16A A20G C34U G56C],0.509
18,GUUCCGUUGGCGUAUUGGUAACGCGACUGCCUCCUAAGGAGAAGACUGCAGGUUCGAGUCGCCUACGGAACG [A15U U26A C29G G50A C61G G63C],0.57
19,GUUCCGUUGGCGUAUUGGUAACGCGACUCCAUCCUAAGGAGAAGACUGCGGGUUCGAGUCCCGUACUGAACG [A15U U26A C31A G67U],≤ 0.5

row,Variant,yeast fitness
1,GUUCCGUUGGCGUAAAGGUAGCGCGUGUCCCUCCUAAGGAGAAGAUUGCGGGUUCGAGUCCCGUACGGAACG [U16A A21G C27G C46U],0.566
2,GUUCCGUUGGCGUAAAGGUAACGCGUCUCCCUCCUUAGGAGAAGACUGCGGGUUCGAGUCCCGUACGGAACG [U16A A36U],0.552
3,GUUCCGUUGGCGUAUGGGUAACGCGUCUCCCUCCUAAGGAGAAGACUGCGGGUUAGCGCCCCGUGCGGAACG [A15U U16G C55A A57C U59C A65G],≤ 0.5
4,GUUCCGUUGGCGUAUUGGUAACGCGUCUCCCACCUAAGGAGAAAACUGCGGGUUCGAGUCCCGUCCGGAACG [A15U U32A G44A A65C],≤ 0.5
5,GUUCCGUUGGCGUAUUGGAAACGAGUCUCCCUCUUAAGGCGAAGACUGCGGGUUCGAGUCCCGUACGGAACG [A15U U19A C24A C34U A40C],≤ 0.5
6,GUUCCGUUGGCGUAUUGGGAACGCGUAACCCUCCUAAGGAGAAGACUGCGGGUUCGAGUCCCGUACGGAACG [A15U U19G C27A U28A],0.578
7,GUUCCGUUGGCGUAAAGGUAAUGCGCCUCCCUCCUAAGGAGAAGACUGCGGGUUCGAGUCCCGUACAGAACG [U16A C22U U26C G67A],≤ 0.5
8,GUUCCGUUGGCGUAUUGGAGACGCGUCUCCCUCCUAAGGAAAAGACUGCGGGUUCGAGUGCCGUGCGGAACG [A15U U19A A20G G41A C60G A65G],≤ 0.5
9,GUUCCGUUGGCGUAUUGGUAACGCGACUCCCUCCUAAGGAGAAGACUGCGGGUUAGAGUCCCGUACGGACCG [A15U U26A C55A A70C],≤ 0.5
10,GUUCCGUUGGCGUAUUGGUAACGCGUCUCCCAGCUAAGGAGAAGACUGCGGGAUCGAGUCCCGUACGGAACG [A15U U32A C33G U53A],≤ 0.5
11,GUUCCGUUGGCGUAUUGGUAACGCGUCUCCCUCCUAAGGAGAAGACUGCGGGAUCGAGUCCAGUACGGAACG [A15U U53A C62A],≤ 0.5
12,GUUCCGUUGGCGUAUUGGUAACGCGUCUCCCUCCUAAGGAGAAGACUGCGGGUACGAGUCCCGUACGGAACG [A15U U54A],0.53
13,GUUCCGUUGGCGUAAAGGUAACGCGUCUCCCUCCUACGGAGAAGACUGCGGGUUUGAGUCCCGUACGGAACG [U16A A37C C55U],≤ 0.5
14,GUUCCGUUGGCGUAUUGGAGACGCGUCUCCCUCCUAAGGUGAUGACUGCGGGUUCGAGUGCUGUACGGAACG [A15U U19A A20G A40U A43U C60G C62U],0.518
15,GUUCCGUUGGCGUAUUGGAAACGCGUCUCCCUCCUAAGGACAAGACUGCGGGUUGGAGUCCCGUAGGGAACG [A15U U19A G41C C55G C66G],≤ 0.5
16,GUUCCGUUGGCGUAUUGGUAACGCGUCUCCCUCCUAAGGAGAAGACGGCGGGUUCGCGUCCCGUACGGAACG [A15U U47G A57C],≤ 0.5
17,GUUCCGUUGGCGUAUUGGUAACGCGUCUCCCUCCUAAGGAGAAGACAGCGGGUUCGAGUCCCAUACGGAACG [A15U U47A G63A],≤ 0.5
18,GUUCCGUUGGCGUAUUGGUAACGCGACUCCCUCCUAGGGAGAAGACUGCGGGUUCGAGUCCCGAACGGAACG [A15U U26A A37G U64A],≤ 0.5
19,GUUCCGUUGGCGUAAAGGUGACGCGUCUGUCUCCUAAGGUGAAGACUGCGGGUUCGAGUCCCGUACGGAGCG [U16A A20G C29G C30U A40U A70G],≤ 0.5

# From the RNAGym collection of RNA variant scans (doi:10.1126/science.aae0568)
